Source: ChEMBL document CHEMBL1135534, “Synthesis, cytotoxicity, and antiplasmodial and antitrypanosomal activity of new neocryptolepine derivatives” (J Med Chem, 2002)
Active and inactive are the calls of the source. The rule behind the calls is not given here.

Tests used:
[1] = tested on: MRC5; assay: Cytotoxicity against human diploid embryonic lung cell line MRC-5 using MTT assay; type: functional, cell-based
How it was run: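 Cells seeded at 5000 per well and washed after 24 h. 2-fold drug dilutions added in RPMI + 5% FCS, final DMSO below 0.5%. Incubated 7 days at 37 °C, 5% CO2/95% air. MTT read-out at 540 nm as percent reduction versus untreated controls. IC50 in triplicate (mean ± SD).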

[2] = tested on: Plasmodium falciparum; assay: Antiplasmodial activity against chloroquine-resistant Plasmodium falciparum W2; type: functional, organism-based
How it was run: (§1)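 Asexual P. falciparum cultures at 1% parasitaemia and 2% haematocrit (W2 for line 1, Ghana for line 2) exposed to 2-fold serial dilutions of the HCl salt for 48 h at 37 °C under 93% N2/4% CO2/3% O2. Plates frozen at -20 °C to lyse cells. Parasite LDH read-out: APAD reduction coupled to NBT formazan at 650 nm. IC50 in triplicate, mean ± SD.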

[3] = biological target: T1, Histidine-rich protein PFHRP-II (Plasmodium falciparum) (UniProt P05227); assay: Inhibition of beta-hematin formation; active; type: functional
T1 sequence (whole entry): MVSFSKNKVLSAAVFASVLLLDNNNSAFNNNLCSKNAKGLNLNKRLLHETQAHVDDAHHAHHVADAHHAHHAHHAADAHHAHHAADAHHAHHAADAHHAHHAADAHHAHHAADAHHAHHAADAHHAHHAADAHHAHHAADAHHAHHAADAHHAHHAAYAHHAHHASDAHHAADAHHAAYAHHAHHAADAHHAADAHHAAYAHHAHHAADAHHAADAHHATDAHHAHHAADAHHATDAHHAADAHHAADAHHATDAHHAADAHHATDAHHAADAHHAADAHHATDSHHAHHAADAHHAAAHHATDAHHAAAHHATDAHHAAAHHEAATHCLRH
How it was run: (§2)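 Hematin solutions received compound at 3 equiv relative to hemin before acidification. Incubated 40 min at 60 °C, then cooled and filtered; precipitate washed with water and dried. β-Hematin detected by FT-IR bands at 1660 and 1207 cm-1. Hemin without compound served as the formation control. Result is a qualitative yes/no call.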

[4] = tested on: Nucleic Acid; assay: (§3) Inhibition of DNA interaction using DNA Methyl Green Assay.; type: nucleic-acid assay
How it was run: (§4)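 DNA–methyl green complex stirred 24 h at 37 °C in 0.05 M Tris-HCl pH 7.5 with 7.5 mM MgSO4. Compound dried in wells under vacuum, then complex solution added. Absorbance at 620 nm compared between start and 24 h. IC50 taken as the concentration giving 50% absorbance decrease (50% dye displacement).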

[5] = tested on: Trypanosoma brucei; assay: Antitrypanosomal activity against Trypanosoma brucei.; type: functional, organism-based
How it was run: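 Bloodstream-form trypomastigotes grown in HMI-9 medium; 10 000 parasites per well exposed to a range of compound concentrations for 4 days. Multiplication read colorimetrically at 490 nm after MTT addition. Test compounds as hydrochloride salts; IC50 determined in triplicate (mean ± SD).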

[6] = tested on: Plasmodium falciparum; assay: Antiplasmodial activity against chloroquine-sensitive Plasmodium falciparum Ghana; type: functional, organism-based; how it was run: as §1
[7] = tested on: Trypanosoma cruzi; assay: Antitrypanosomal activity against Trypanosoma cruzi; type: functional, organism-based
How it was run: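 Primary mouse peritoneal macrophages seeded at 30 000 per well; after 24 h, about 10 000 trypomastigotes added per well with 2-fold drug dilutions. Incubated 4 days at 37 °C in 5% CO2/95% air. Cells MeOH-fixed and Giemsa-stained. Percent reduction of total parasite load (free trypomastigotes plus intracellular amastigotes) versus untreated cultures scored microscopically. IC50 in triplicate (mean ± SD).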

[8] = biological target: T1, Histidine-rich protein PFHRP-II (Plasmodium falciparum); assay: Inhibition of beta-hematin formation; no inhibition; type: functional; how it was run: as §2
[9] = Inhibition of beta-hematin formation; active
[10] = tested on: Nucleic Acid; assay: as §3; type: functional; how it was run: as §4
[11] = tested on: Nucleic Acid; assay: as §3; type: nucleic-acid assay; details: concentration not given here; how it was run: as §4

Structure (SMILES) | IC50 [1] | IC50 [2] | inhibition [3] | IC50 [4] | IC50 [5] | IC50 [6] | IC50 [7] | inhibition [8] | inhibition [9] | IC50 [10] | inhibition [11]
COc1ccc2[nH]c3nc4ccccc4c-3cc2c1 | > 32 µM | > 32 µM | Active | > 1000 µM | > 32 µM | > 32 µM | – | – | – | – | –
COc1cccc2c1cc1c3ccccc3nc-1n2C | 5 µM | 12.3 µM | – | > 1000 µM | 1.3 µM | 17.7 µM | 4 µM | No inhibition | – | – | –
Cn1c2nc3ccccc3c-2cc2ccccc21 [NEOCRYPTOLEPINE] | 11 µM | 14 µM | – | 92.8 µM | 4 µM | 27.3 µM | 4 µM | – | Active | – | –
Cn1c2nc3ccccc3c-2cc2cc(I)ccc21 | 16 µM | 6.3 µM | – | > 400 µM | 1 µM | 17.7 µM | 18.3 µM | – | Active | – | –
Cc1ccc2c(c1)cc1c3ccccc3nc-1n2C | 0.95 µM | 2.3 µM | – | – | 0.1 µM | 2.7 µM | – | – | – | – | –
Cn1c2nc3ccccc3c-2cc2ccc(Br)cc21 | 18.5 µM | – | Active | > 600 µM | 27.3 µM | – | > 32 µM | – | – | – | –
Cn1c2nc3ccccc3c-2cc2cc(F)ccc21 | 15 µM | 4.7 µM | – | > 500 µM | 14.3 µM | 19.3 µM | 6 µM | – | Active | – | –
Cn1c2nc3ccccc3c-2cc2ccc(Cl)cc21 | 15.5 µM | – | Active | > 700 µM | 9.3 µM | – | 17 µM | – | – | – | –
Cn1c2nc3ccccc3c-2cc2cc(C#N)ccc21 | 16 µM | 15.3 µM | – | > 600 µM | 4 µM | 17 µM | 16.3 µM | – | – | – | –
Cn1c2nc3ccc(C#N)cc3c-2cc2cc(C(F)(F)F)ccc21 | > 32 µM | 6.7 µM | – | > 200 µM | > 32 µM | 14 µM | > 32 µM | – | – | – | –
Cn1c2nc3ccc(C#N)cc3c-2cc2ccccc21 | > 32 µM | > 32 µM | – | > 1000 µM | > 32 µM | > 32 µM | – | – | Active | – | –
Cn1c2nc3ccc(C#N)cc3c-2cc2cc(F)ccc21 | 11 µM | 14.7 µM | – | > 600 µM | 4 µM | 16.3 µM | > 32 µM | – | Active | – | –
C[n+]1c2ccccc2cc2[n-]c3ccccc3c21 [CRYPTOLEPINE] | 1.5 µM | 2 µM | – | 65.7 µM | 3 µM | 2.3 µM | – | – | Active | – | –
Clc1cc(Cl)c2[nH]c3nc4ccccc4c-3cc2c1 | > 32 µM | > 32 µM | – | – | > 32 µM | > 32 µM | – | – | Active | > 1000 µM | –
Cn1c2nc3ccccc3c-2cc2ccc(C(F)(F)F)cc21 | 18 µM | – | Active | > 500 µM | 16.7 µM | – | > 32 µM | – | – | – | –
Clc1ccc2[nH]c3nc4ccccc4c-3cc2c1 | > 32 µM | > 32 µM | – | > 1000 µM | > 32 µM | > 32 µM | > 32 µM | – | Active | – | –
Fc1ccc2[nH]c3nc4ccccc4c-3cc2c1 | > 32 µM | > 32 µM | – | > 1000 µM | > 32 µM | > 32 µM | > 32 µM | No inhibition | – | – | –
COc1ccc2cc3c4ccccc4nc-3n(C)c2c1 | 3.5 µM | – | – | 150 µM | 0.4 µM | – | 1 µM | No inhibition | – | – | 37%
COc1ccc2c(c1)cc1c3cc(C#N)ccc3nc-1n2C | > 32 µM | 17 µM | – | > 500 µM | 1 µM | 28.3 µM | 1 µM | No inhibition | – | – | –
Cn1c2nc3ccc(C#N)cc3c-2cc2cc(Cl)ccc21 | > 32 µM | > 32 µM | – | – | > 32 µM | > 32 µM | – | – | – | – | –
Cn1c2nc3ccccc3c-2cc2c(C(F)(F)F)cccc21 | 16 µM | > 32 µM | – | > 400 µM | > 32 µM | > 32 µM | 16.3 µM | – | – | – | –
CSc1ccc2c(c1)cc1c3ccccc3nc-1n2C | 5 µM | 3.7 µM | – | > 600 µM | 0.8 µM | 4 µM | 4 µM | – | Active | – | –
Cn1c2nc3ccccc3c-2cc2cc(Cl)ccc21 | 16.5 µM | 5 µM | – | > 500 µM | 1.3 µM | 21 µM | 12 µM | – | Active | – | –
COc1ccc2c(c1)cc1c3ccccc3nc-1n2C | 4 µM | 4.7 µM | – | 77.9 µM | 0.3 µM | 4.3 µM | 1.7 µM | No inhibition | – | – | –
Cn1c2nc3ccccc3c-2cc2cc(Br)ccc21 | > 32 µM | 4 µM | – | > 400 µM | 1 µM | 6 µM | > 32 µM | – | Active | – | –
Cn1c2nc3ccccc3c-2cc2cc([N+](=O)[O-])ccc21 | > 32 µM | > 32 µM | – | > 1000 µM | 0.7 µM | 29 µM | – | – | – | – | –
Cn1c2nc3ccccc3c-2cc2c(Br)cccc21 | 16 µM | > 32 µM | – | > 600 µM | 16.7 µM | > 32 µM | 15.7 µM | inactive | – | – | –
